# Data as given in ChEMBL document CHEMBL3352181, “Novel phenyl and pyridyl substituted derivatives of isoindolines: Synthesis, antitumor activity and DNA binding features” (Eur J Med Chem, 2014).
# Active and inactive are the calls of the source. The calls are words filed in the database; no cut-off is given here.
# Key:
# HepG2 [1] = experiment: Induction of cell cycle arrest on human HepG2 cells assessed as accumulation at G1 phase at 20 uM after 48 hrs by propidium iodide staining based flow cytometry (reference value: 55.0 +/- 4.8%); assay type: functional
# HeLa = experiment: Antiproliferative activity against human HeLa cells assessed as inhibition of cell proliferation after 72 hrs by MTT assay; assay type: functional, cell-based
# In short: (§1)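 Cells grown as monolayers in DMEM with 10% FBS, 2 mM L-glutamine, penicillin/streptomycin, 37 °C, 5% CO2. Seeded at 5000/well on day 0. Compounds added after 24 h as five serial dilutions (0,01 to 100 µM), DMSO ≤0.1%, then 72 h. MTT read-out converted to percentage growth. IC50 by linear regression; quadruplicates in three experiments.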
# HepG2 [2] = experiment: Antiproliferative activity against human HepG2 cells assessed as inhibition of cell proliferation after 72 hrs by MTT assay; assay type: functional, cell-based; in short: as §1
# HepG2 [3] = experiment: Induction of cell cycle arrest on human HepG2 cells assessed as accumulation at G1 phase at 50 uM after 48 hrs by propidium iodide staining based flow cytometry (reference value: 55.0 +/- 4.8%); assay type: functional
# HepG2 [4] = experiment: Induction of apoptosis in human HepG2 cells assessed as apoptotic bodies at 25 uM after 24 hrs by Annexin V-Fluos staining based fluorescent microscopy; assay type: functional, cell-based
# In short: (§2)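 Cells seeded on chamber slides at 4000 per well and treated 24 h (HepG2 at 25 or 50 µM; SW620 at 50 µM). Incubated 15 min with Annexin V-Fluos reagent plus propidium iodide, washed in PBS, and examined by fluorescence microscopy for morphology and labelling.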
# MCF7 = experiment: Antiproliferative activity against human MCF7 cells assessed as inhibition of cell proliferation after 72 hrs by MTT assay; assay type: functional, cell-based; in short: as §1
# HepG2 [5] = experiment: Induction of apoptosis in human HepG2 cells assessed as induction of cytoplasmic shrinkage at 25 uM after 24 hrs by Annexin V-Fluos staining based fluorescent microscopy; assay type: functional, cell-based; in short: as §2
# HepG2 [6] = experiment: Induction of cell cycle arrest on human HepG2 cells assessed as accumulation at S phase at 50 uM after 24 hrs by propidium iodide staining based flow cytometry (reference value: 8.6 +/- 2.8%); assay type: functional
# In short: (§3)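 HepG2 or SW620 cells were seeded at 25000 per well. After 24 h they were treated, then harvested 24 or 48 h later. Attached cells were trypsinized, pooled with floating cells, PBS-washed and fixed in 70% ethanol. Cells were stained with PI 1 µg/mL plus RNase A 0.2 µg/mL, and 10 000 events were acquired by flow cytometry. Phase percentages come from DNA histograms, in duplicate, with ANOVA at p < 0.05.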
# HepG2 [7] = experiment: Induction of cell cycle arrest on human HepG2 cells assessed as accumulation at S phase at 20 uM after 48 hrs by propidium iodide staining based flow cytometry (reference value: 0 +/- 0%); assay type: functional; in short: as §3
# Nucleic Acid = experiment: Induction of DNA intercalation in supercoiled pUC19 DNA in presence of human topoisomerase 1 assessed as effect on topoisomerase 1-mediated DNA relaxation at 5 to 50 uM by agarose gel electrophoresis; assay type: nucleic-acid assay; settings: Escherichia coli
# In short: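 Supercoiled pUC19 incubated with human topoisomerase I and graded compound concentrations. Stopped with SDS/proteinase K. DNA forms resolved on 1% agarose in TBE, 2 h at 120 V, stained post-run with ethidium bromide and viewed under UV. Camptothecin was the topo I poison control.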
# HepG2 [8] = experiment: Induction of cell cycle arrest on human HepG2 cells assessed as accumulation at subG1 phase at 20 uM after 24 hrs by propidium iodide staining based flow cytometry (reference value: 3.1 +/- 0.9%); assay type: functional; in short: as §3
# HepG2 [9] = experiment: Induction of cell cycle arrest on human HepG2 cells assessed as accumulation at G1 phase at 50 uM after 24 hrs by propidium iodide staining based flow cytometry (reference value: 59.7 +/- 0.9%); assay type: functional
# HepG2 [10] = experiment: Induction of cell cycle arrest on human HepG2 cells assessed as accumulation at G2/M phase at 20 uM after 24 hrs by propidium iodide staining based flow cytometry (reference value: 31.7 +/- 1.9%); assay type: functional
# HepG2 [11] = experiment: Induction of cell cycle arrest on human HepG2 cells assessed as accumulation at G2/M phase at 50 uM after 24 hrs by propidium iodide staining based flow cytometry (reference value: 31.7 +/- 1.9%); assay type: functional
# HepG2 [12] = experiment: Induction of cell cycle arrest on human HepG2 cells assessed as accumulation at S phase at 20 uM after 24 hrs by propidium iodide staining based flow cytometry (reference value: 8.6 +/- 2.8%); assay type: functional
# HepG2 [13] = experiment: Induction of cell cycle arrest on human HepG2 cells assessed as accumulation at G1 phase at 20 uM after 24 hrs by propidium iodide staining based flow cytometry (reference value: 59.7 +/- 0.9%); assay type: functional
# HepG2 [14] = experiment: Induction of cell cycle arrest on human HepG2 cells assessed as accumulation at subG1 phase at 50 uM after 24 hrs by propidium iodide staining based flow cytometry (reference value: 3.1 +/- 0.9%); assay type: functional; in short: as §3
# HepG2 [15] = experiment: Induction of cell cycle arrest on human HepG2 cells assessed as accumulation at subG1 phase at 20 uM after 48 hrs by propidium iodide staining based flow cytometry (reference value: 2.8 +/- 0.3%); assay type: functional; in short: as §3
# HepG2 [16] = experiment: Induction of cell cycle arrest on human HepG2 cells assessed as accumulation at G2/M phase at 20 uM after 48 hrs by propidium iodide staining based flow cytometry (reference value: 45.0 +/- 4.8%); assay type: functional
# BJ = experiment: Antiproliferative activity against human BJ cells assessed as inhibition of cell proliferation after 72 hrs by MTT assay; assay type: cell-based; settings: 72 h; in short: as §1
# SW-620 = experiment: (§4) Antiproliferative activity against human SW620 cells assessed as inhibition of cell proliferation after 72 hrs by MTT assay; assay type: functional, cell-based; in short: as §1
# [17] = as §4; assay type: functional, cell-based, SW-620; settings: Homo sapiens, SW-620, 72 h; in short: as §1
# HepG2 [18] = experiment: Induction of cell cycle arrest on human HepG2 cells assessed as accumulation at S phase at 50 uM after 48 hrs by propidium iodide staining based flow cytometry (reference value: 0 +/- 0%); assay type: functional; in short: as §3
# [19] = target: T1, DNA topoisomerase 1 (Homo sapiens) (UniProt P11387); experiment: Inhibition of human topoisomerase 1 assessed as topoisomerase poison activity by measuring generation of open circular DNA using supercoiled pUC19 DNA at 5 to 50 uM by agarose gel electrophoresis
# T1 sequence (whole entry): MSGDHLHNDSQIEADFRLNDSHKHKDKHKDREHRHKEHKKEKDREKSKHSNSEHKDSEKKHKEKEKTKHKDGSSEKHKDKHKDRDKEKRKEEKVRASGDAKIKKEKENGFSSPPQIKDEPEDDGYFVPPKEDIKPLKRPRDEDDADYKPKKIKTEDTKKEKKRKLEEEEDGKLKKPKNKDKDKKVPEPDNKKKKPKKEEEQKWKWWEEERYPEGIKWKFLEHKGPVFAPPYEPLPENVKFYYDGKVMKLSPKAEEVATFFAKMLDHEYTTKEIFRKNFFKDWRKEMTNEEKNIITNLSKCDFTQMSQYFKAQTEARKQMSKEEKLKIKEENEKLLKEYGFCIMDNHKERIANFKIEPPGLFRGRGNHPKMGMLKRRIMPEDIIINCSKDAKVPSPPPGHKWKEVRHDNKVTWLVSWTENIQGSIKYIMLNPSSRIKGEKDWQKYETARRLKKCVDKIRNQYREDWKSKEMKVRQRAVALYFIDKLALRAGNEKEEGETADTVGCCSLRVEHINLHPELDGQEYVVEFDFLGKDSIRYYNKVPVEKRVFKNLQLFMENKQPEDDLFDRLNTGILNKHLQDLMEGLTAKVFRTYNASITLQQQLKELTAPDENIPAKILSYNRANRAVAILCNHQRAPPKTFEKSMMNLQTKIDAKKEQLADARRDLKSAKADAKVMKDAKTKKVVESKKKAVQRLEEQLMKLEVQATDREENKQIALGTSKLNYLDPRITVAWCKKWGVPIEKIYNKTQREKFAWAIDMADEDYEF
# In short: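 Supercoiled pUC19 plasmid was incubated with human topoisomerase I and graded compound concentrations. Reactions were stopped with SDS and proteinase K. DNA forms were resolved on 1% agarose in TBE (2 h, 120 V), post-stained with ethidium bromide and photographed under UV. Poisoning was read as appearance of nicked DNA, with camptothecin as the positive control.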
# HepG2 [20] = experiment: Induction of cell cycle arrest on human HepG2 cells assessed as accumulation at subG1 phase at 50 uM after 48 hrs by propidium iodide staining based flow cytometry (reference value: 2.8 +/- 0.3%); assay type: functional; in short: as §3
# HepG2 [21] = experiment: Induction of cell cycle arrest on human HepG2 cells assessed as accumulation at G2/M phase at 50 uM after 48 hrs by propidium iodide staining based flow cytometry (reference value: 45.0 +/- 4.8%); assay type: functional
smiles,measurement,setting,value
O=[N+]([O-])c1ccc(/N=C2\c3ccccc3CN2c2ccc([N+](=O)[O-])cc2)cc1,Activity,HepG2 [1],53.7%
same,inhibition,HeLa,Dose-dependent effect
same,IC50,"HeLa; Homo sapiens, HeLa, 72 h",7.69 µM
same,inhibition,HepG2 [2],Dose-dependent effect
same,IC50,"HepG2 [2]; HepG2, 72 h",9.65 µM
same,Activity,HepG2 [3],59.7%
same,Activity,HepG2 [4],Active
same,inhibition,MCF7,Dose-dependent effect
same,IC50,"MCF7; Homo sapiens, MCF7, 72 h",8.14 µM
same,Activity,HepG2 [5],Active
same,Activity,HepG2 [6],27.6%
same,Activity,HepG2 [7],1.3%
same,Activity,Nucleic Acid,inactive
same,Activity,HepG2 [8],6.6%
same,Activity,HepG2 [9],55%
same,Activity,HepG2 [10],15.6%
same,Activity,HepG2 [11],17.4%
same,Activity,HepG2 [12],25.6%
same,Activity,HepG2 [13],58.8%
same,Activity,HepG2 [14],8.3%
same,Activity,HepG2 [15],4.4%
same,Activity,HepG2 [16],44.9%
same,IC50,"BJ; Homo sapiens, BJ",75.3 µM
same,inhibition (INH),"BJ; human, bj",Dose-dependent effect
same,inhibition,SW-620,Dose-dependent effect
same,IC50,[17],33.4 µM
same,Activity,HepG2 [18],0.8%
same,inhibition,[19],inactive
same,Activity,HepG2 [20],4.3%
same,Activity,HepG2 [21],39.4%
